Assay results reported in ChEMBL document CHEMBL5696442, “Discovery of type II inhibitors of TGFβ-activated kinase 1 (TAK1) and mitogen-activated protein kinase kinase kinase kinase 2 (MAP4K2)” (J Med Chem, 2015).

Key:
[1] = target: Mitogen-activated protein kinase kinase kinase 20 (Homo sapiens, UniProt Q9NYL2); experiment: Inhibition of ZAK Lys1 labeling site in human Huh-7 cell lysate at 1 uM by KiNativ Profiling analysis relative to control; assay type: subcellular
[2] = target: Calcium/calmodulin-dependent protein kinase type 1 (Homo sapiens) (UniProt Q14012); experiment: Inhibition of CAMK1 alpha Lys1 labeling site in human A-375 cells at 0.5 uM by KiNativ Profiling analysis relative to control; assay type: cell-based
Chain of Calcium/calmodulin-dependent protein kinase type 1 (Homo sapiens) (Q14012 whole entry, looked up): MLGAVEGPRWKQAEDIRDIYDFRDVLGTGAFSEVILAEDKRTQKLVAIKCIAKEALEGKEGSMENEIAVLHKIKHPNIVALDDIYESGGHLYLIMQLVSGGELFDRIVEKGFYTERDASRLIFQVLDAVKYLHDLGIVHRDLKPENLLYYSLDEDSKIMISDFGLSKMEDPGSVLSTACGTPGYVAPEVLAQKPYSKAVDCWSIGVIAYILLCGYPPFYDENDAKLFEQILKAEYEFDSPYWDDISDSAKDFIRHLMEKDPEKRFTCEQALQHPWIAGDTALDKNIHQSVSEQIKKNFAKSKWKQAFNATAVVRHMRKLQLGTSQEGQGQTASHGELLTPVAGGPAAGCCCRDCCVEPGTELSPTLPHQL
In short: (§1)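 Intact A375 melanoma cells were treated with compound at 5 or 0.5 μM, then lysed. Lysate kinases were labeled with a lysine-reactive ATP or ADP-biotin probe (KiNativ). Inhibition is read as protection of each kinase labeling site from probe labeling.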

[3] = target: T1, Serine/threonine-protein kinase Nek9 (Homo sapiens) (UniProt Q8TD19); experiment: Inhibition of NEK9 Lys2 labeling site in human A-375 cells at 0.05 uM by KiNativ Profiling analysis relative to control; assay type: cell-based
T1 sequence (whole entry): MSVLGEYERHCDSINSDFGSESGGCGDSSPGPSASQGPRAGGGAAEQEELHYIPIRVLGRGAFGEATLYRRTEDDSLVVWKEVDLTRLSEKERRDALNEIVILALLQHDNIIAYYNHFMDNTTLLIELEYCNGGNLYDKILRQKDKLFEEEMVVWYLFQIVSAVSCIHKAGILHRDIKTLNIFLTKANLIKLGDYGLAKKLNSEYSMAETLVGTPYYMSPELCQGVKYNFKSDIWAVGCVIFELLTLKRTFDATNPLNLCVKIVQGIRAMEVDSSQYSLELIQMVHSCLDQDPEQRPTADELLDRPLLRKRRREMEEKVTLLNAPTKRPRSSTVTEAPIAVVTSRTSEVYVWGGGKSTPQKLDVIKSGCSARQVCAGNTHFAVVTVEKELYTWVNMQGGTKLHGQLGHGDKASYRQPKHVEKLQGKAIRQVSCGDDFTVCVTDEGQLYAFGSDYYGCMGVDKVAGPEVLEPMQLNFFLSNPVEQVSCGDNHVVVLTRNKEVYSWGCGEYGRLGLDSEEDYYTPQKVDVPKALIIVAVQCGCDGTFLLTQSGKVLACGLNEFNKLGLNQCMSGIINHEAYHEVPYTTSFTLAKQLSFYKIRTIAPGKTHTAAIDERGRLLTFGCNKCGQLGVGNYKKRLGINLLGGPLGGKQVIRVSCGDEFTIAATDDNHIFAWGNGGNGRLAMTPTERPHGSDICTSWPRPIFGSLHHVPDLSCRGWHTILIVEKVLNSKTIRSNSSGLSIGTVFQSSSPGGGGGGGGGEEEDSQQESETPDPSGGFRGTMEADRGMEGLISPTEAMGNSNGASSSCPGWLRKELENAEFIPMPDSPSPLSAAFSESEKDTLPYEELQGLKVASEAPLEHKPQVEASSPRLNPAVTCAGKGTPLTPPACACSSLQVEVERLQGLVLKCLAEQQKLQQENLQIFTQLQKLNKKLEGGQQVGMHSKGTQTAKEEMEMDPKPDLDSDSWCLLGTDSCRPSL

[4] = target: Mitogen-activated protein kinase 8 (Homo sapiens, UniProt P45983); experiment: Inhibition of JNK1 Lys2 labeling site in human A-375 cells at 0.05 uM by KiNativ Profiling analysis relative to control; assay type: cell-based
Chain of Mitogen-activated protein kinase 8 (P45983 whole entry): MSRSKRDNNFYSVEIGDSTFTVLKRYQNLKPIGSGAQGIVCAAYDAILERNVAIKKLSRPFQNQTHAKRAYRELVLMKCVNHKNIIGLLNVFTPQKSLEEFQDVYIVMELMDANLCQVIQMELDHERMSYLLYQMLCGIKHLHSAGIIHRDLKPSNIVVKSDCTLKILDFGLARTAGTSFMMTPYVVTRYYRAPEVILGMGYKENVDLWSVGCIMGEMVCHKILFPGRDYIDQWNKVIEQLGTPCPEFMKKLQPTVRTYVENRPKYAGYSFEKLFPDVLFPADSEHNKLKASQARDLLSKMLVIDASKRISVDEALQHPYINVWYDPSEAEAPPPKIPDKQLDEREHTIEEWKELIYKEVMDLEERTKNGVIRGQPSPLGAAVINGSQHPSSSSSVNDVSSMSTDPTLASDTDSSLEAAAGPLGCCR

[5] = target: T2, Serine/threonine-protein kinase Chk1 (Homo sapiens) (UniProt O14757); experiment: Inhibition of CHK1 Lys2 labeling site harbouring DIKPENLLLDER in human A-375 cells at 0.05 uM by KiNativ Profiling analysis relative to control; assay type: cell-based
T2 sequence (whole entry): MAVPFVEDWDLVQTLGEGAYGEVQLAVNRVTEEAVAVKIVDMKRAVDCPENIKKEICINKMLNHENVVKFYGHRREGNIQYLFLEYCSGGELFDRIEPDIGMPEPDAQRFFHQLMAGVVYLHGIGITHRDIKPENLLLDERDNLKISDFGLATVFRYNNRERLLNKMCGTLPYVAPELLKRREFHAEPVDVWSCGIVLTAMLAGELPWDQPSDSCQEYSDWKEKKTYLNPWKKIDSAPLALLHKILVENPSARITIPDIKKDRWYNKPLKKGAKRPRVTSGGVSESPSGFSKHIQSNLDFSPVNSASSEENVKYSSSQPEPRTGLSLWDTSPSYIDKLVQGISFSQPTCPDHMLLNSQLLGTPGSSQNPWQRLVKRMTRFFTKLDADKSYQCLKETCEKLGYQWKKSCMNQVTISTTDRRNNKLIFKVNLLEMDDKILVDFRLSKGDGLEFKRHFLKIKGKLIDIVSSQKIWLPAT

[6] = target: Serine/threonine-protein kinase WNK1 (Homo sapiens) (UniProt Q9H4A3); experiment: Inhibition of Wnk1 Lys2 labeling site in human A-375 cells at 5 uM by KiNativ Profiling analysis relative to control; assay type: cell-based
[7] = target: Ribosomal protein S6 kinase alpha-3 (Homo sapiens) (UniProt P51812); experiment: Inhibition of RSK2 domain2 Protein Kinase Domain in human A-375 cells at 0.5 uM by KiNativ Profiling analysis relative to control; assay type: cell-based
In short: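 Live A375 melanoma cells treated with compound at 5 or 0.5 μM, then lysed. Lysate kinases were labeled with a lysine-reactive ATP or ADP-biotin probe. Inhibition was read as protection of labeling sites from the probe.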

[8] = target: Mitogen-activated protein kinase kinase kinase 11 (Homo sapiens) (UniProt Q16584); experiment: Inhibition of MLK3 Lys2 labeling site in human A-375 cells at 5 uM by KiNativ Profiling analysis relative to control; assay type: cell-based
[9] = Inhibition of p70S6K ATP Loop labeling site harbouring DLKPENIMLNHQGHVK in human A-375 cells at 5 uM by KiNativ Profiling analysis relative to control; details: condition cancer
[10] = target: Tyrosine-protein kinase JAK1 (Homo sapiens) (UniProt P23458); experiment: Inhibition of JAK1 domain2 ACT labeling site in human A-375 cells at 5 uM by KiNativ Profiling analysis relative to control; assay type: cell-based
Chain of Tyrosine-protein kinase JAK1 (Homo sapiens) (P23458 whole entry, the tested form may be a part): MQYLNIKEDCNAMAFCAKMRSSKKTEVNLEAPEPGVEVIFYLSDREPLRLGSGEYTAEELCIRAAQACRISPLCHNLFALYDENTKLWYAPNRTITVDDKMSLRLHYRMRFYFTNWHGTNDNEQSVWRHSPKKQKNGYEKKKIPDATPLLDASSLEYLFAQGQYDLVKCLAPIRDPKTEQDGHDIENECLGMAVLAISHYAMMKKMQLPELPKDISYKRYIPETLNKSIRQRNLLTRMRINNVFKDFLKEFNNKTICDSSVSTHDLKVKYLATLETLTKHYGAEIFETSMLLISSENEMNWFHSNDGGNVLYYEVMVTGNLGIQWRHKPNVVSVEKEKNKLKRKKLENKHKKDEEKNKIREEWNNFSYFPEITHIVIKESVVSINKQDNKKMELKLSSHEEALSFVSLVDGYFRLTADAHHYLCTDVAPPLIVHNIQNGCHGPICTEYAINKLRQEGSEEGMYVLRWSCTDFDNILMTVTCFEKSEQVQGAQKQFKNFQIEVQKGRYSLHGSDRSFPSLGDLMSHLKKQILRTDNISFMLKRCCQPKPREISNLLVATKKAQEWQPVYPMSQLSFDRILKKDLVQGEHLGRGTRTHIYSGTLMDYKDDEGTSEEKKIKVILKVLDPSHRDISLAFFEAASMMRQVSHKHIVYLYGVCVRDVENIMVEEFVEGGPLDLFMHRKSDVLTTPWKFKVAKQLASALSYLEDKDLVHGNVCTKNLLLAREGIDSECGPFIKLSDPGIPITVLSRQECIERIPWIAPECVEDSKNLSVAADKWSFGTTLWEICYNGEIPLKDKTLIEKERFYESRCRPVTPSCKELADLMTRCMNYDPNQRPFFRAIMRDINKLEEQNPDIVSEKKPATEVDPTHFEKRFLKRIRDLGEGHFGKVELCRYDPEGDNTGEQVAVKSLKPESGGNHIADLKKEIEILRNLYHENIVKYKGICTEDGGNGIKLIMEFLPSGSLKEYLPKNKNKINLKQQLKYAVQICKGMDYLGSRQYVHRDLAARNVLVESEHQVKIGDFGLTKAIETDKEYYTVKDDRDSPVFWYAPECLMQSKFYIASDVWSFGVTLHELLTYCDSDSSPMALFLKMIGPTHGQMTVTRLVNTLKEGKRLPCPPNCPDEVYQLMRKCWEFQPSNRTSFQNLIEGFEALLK

[11] = target: Serine/threonine-protein kinase 24 (Homo sapiens) (UniProt Q9Y6E0); experiment: Inhibition of MST3 ACT labeling site in human A-375 cells at 5 uM by KiNativ Profiling analysis relative to control; assay type: cell-based
Chain of Serine/threonine-protein kinase 24 (Homo sapiens) (Q9Y6E0 whole entry, looked up): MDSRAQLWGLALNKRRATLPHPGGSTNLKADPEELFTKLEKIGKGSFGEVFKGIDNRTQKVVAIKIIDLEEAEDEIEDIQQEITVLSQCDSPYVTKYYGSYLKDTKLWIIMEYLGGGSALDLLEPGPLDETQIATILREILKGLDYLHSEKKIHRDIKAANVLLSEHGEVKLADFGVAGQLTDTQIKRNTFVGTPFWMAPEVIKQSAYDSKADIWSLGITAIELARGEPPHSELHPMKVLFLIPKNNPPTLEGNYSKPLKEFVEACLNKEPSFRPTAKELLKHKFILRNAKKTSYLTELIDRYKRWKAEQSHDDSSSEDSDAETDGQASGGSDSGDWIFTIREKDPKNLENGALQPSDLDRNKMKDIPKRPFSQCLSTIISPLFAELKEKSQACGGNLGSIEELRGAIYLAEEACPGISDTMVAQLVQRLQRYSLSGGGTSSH

[12] = target: MAP/microtubule affinity-regulating kinase 3 (Homo sapiens) (UniProt P27448); experiment: Inhibition of MARK3 Lys1 labeling site in human A-375 cells at 0.05 uM by KiNativ Profiling analysis relative to control; assay type: cell-based
[13] = target: Serine/threonine-protein kinase SMG1 (Homo sapiens) (UniProt Q96Q15); experiment: Inhibition of SMG1 ATP labeling site harbouring SYPYLFKGLEDLHLDER in human A-375 cells at 0.05 uM by KiNativ Profiling analysis relative to control; assay type: cell-based
[14] = target: Serine/threonine-protein kinase WNK2 (Homo sapiens) (UniProt Q9Y3S1); experiment: Inhibition of Wnk2 ACT labeling site in human A-375 cells at 0.5 uM by KiNativ Profiling analysis relative to control; assay type: cell-based
Chain of Serine/threonine-protein kinase WNK2 (Homo sapiens) (Q9Y3S1 whole entry): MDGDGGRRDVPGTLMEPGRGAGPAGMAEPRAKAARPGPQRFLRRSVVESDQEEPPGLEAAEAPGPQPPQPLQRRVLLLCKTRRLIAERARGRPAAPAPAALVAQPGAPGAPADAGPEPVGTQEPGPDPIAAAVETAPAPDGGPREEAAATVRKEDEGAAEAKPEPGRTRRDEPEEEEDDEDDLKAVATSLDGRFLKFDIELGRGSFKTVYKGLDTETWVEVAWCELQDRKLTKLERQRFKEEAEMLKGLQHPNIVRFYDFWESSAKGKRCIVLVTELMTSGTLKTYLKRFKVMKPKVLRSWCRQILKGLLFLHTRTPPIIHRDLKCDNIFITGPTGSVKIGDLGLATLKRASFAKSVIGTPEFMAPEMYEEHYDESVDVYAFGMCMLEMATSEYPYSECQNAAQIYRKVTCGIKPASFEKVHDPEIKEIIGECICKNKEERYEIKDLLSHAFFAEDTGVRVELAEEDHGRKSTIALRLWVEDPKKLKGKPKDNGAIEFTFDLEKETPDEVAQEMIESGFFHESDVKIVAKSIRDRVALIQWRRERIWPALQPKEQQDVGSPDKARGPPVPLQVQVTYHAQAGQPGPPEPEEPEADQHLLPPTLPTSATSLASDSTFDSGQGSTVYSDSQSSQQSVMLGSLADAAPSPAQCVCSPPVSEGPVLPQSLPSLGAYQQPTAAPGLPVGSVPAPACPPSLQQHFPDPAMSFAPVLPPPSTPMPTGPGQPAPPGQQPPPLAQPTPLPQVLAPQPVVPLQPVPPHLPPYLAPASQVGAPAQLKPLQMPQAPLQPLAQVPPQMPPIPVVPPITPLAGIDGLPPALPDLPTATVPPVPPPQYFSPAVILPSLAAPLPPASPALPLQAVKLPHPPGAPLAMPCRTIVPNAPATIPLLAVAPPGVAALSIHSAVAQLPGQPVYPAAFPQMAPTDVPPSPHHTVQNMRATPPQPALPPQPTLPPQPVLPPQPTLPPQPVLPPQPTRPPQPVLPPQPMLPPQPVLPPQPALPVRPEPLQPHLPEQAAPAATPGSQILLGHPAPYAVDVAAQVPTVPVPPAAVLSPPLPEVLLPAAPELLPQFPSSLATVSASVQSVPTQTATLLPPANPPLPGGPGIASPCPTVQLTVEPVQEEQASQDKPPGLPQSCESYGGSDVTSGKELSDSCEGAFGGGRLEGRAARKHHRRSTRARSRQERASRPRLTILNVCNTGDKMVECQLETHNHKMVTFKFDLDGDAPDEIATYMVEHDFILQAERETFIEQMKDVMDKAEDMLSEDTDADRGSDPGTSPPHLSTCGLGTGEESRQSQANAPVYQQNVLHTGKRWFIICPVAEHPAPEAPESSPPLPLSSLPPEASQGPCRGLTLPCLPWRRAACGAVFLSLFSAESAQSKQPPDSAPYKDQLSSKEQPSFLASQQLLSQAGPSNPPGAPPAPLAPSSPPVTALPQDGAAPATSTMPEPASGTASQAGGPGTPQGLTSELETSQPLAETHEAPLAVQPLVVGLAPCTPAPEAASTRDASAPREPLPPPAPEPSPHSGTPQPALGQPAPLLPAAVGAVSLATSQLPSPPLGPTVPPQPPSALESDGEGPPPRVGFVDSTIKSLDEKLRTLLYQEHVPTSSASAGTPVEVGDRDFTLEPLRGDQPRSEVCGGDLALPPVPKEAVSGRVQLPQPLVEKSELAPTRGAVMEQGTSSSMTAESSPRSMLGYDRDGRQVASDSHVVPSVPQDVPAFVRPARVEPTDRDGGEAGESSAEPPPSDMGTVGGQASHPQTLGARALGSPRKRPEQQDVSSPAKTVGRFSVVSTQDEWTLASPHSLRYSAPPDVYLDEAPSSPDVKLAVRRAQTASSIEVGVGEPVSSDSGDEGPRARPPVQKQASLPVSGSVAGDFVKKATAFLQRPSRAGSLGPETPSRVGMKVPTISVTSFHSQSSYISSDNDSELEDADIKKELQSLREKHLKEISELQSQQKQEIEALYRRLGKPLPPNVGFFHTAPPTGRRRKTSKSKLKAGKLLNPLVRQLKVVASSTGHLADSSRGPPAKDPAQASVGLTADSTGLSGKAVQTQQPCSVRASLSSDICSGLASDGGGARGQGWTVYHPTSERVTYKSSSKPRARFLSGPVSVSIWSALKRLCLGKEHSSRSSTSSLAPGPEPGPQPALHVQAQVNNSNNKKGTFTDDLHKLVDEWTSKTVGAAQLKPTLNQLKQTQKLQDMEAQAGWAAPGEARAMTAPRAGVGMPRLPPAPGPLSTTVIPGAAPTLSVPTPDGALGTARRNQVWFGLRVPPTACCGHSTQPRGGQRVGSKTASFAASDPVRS

[15] = target: Calcium/calmodulin-dependent protein kinase type 1 (Homo sapiens) (UniProt Q14012); experiment: Inhibition of CaMK1a Lys1 labeling site in human A-375 cells at 0.5 uM by KiNativ Profiling analysis relative to control; assay type: cell-based; in short: as §1

Row | Compound | inhibition [1] | inhibition [2] | inhibition [3] | inhibition [4] | inhibition [5] | inhibition [6] | inhibition [7] | inhibition [8] | inhibition at 5 µM [9] | inhibition [10] | inhibition [11] | inhibition [12] | inhibition [13] | inhibition [14] | inhibition [15]
1 | CNc1cc(Oc2cc(C(=O)Nc3cc(-n4cnc(C)c4)cc(C(F)(F)F)c3)ccc2C)ncn1 | 43.6% |  |  |  |  |  |  |  |  |  |  |  |  |  | 
2 | CNc1cc(Oc2cc(C(=O)Nc3cc(N4CCN(C)CC4)cc(C(F)(F)F)c3)ccc2C)ncn1 | 31.8% |  |  |  |  |  |  |  |  |  |  |  |  |  | 
3 | CCN1CCN(Cc2ccc(NC(=O)c3ccc(C)c(Oc4ccnc5[nH]ccc45)c3)cc2C(F)(F)F)CC1 |  | 69.7% | 4.2% | 50.3% | 49.4% | -5.5% | 7.2% | 9.5% | 14.7% | 95.4% | 35.1% | -4.5% | 15.6% | 3.9% | 67%
4 | CCN1CCN(Cc2ccc(NC(=O)c3ccc(C)c(/C=C/c4cnc5[nH]ccc5c4OC)c3)cc2C(F)(F)F)CC1 |  | 37% | 2% | 23.9% | 8.3% | 14.3% | -4.1% | 81.1% | -8% | 69.2% | 13.7% | 16% | 31.7% | 6.9% | 37%
